In ChEMBL document CHEMBL1145950, “2-arylureidobenzoic acids: selective noncompetitive antagonists for the homomeric kainate receptor subtype GluR5” (J Med Chem, 2003):

Experiments:
[1] = target: T1, Glutamate receptor ionotropic, kainate 1 (Homo sapiens, UniProt P39086); assay: In vitro inhibitory activity against human ionotropic glutamate receptor ionotropic kainate 1 (GluR-5) expressed in HEK293 cells.; assay type: cell-based
[2] = target: Glutamate receptor 3 (Rattus norvegicus) (UniProt P19492); assay: In vitro inhibitory activity against Ionotropic glutamate receptor AMPA 3 of HEK293 cells in FLIPR assay
[3] = target: Glutamate receptor 4 (Rattus norvegicus) (UniProt P19493); assay: In vitro inhibitory activity against Ionotropic glutamate receptor AMPA 4 of HEK293 cells in FLIPR assay
Mus musculus [4] = assay: ATPA induced rigidity in mice was determined after 5 minutes of administration; assay type: functional
Summary of the method: (§1)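 Female NMRI mice, 20-25 g. Test substance given intravenously, n = 8 per dose, 5 or 30 min before ATPA (30 mg/kg i.v.; 3 mg/mL in saline, pH 7). Rigidity scored every 5 min over 30 min after ATPA, as percent of rigid mice over time.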

Mus musculus [5] = assay: ATPA induced rigidity in mice was determined after 30 minutes of administration; assay type: functional; summary of the method: as §1
[6] = target: Glutamate receptor ionotropic, kainate 2 (Homo sapiens, UniProt Q13002); assay: In vitro inhibitory activity against Ionotropic glutamate receptor ionotropic kainate 2 (GluR-6) of HEK293 cells in FLIPR assay; assay type: cell-based
Summary of the method: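 Human GluR6 stably expressed in HEK293, plated 24 h before assay. Cells loaded with 2 µM Fluo-4-AM for 60 min at room temperature, washed into Na+-free Ringer, pH 7.4. Compound preincubated 1.5 min, then 0.2 µM domoate added (final). Inhibition of the FLIPR Ca2+ fluorescence rise (ex 488, em 510-570 nm) was measured; IC50 from ≥3 experiments.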

[7] = target: Glutamate receptor 1 (Rattus norvegicus) (UniProt P19490); assay: In vitro inhibitory activity against Ionotropic glutamate receptor AMPA 1 of HEK293 cells in FLIPR assay
[8] = target: T1, Glutamate receptor ionotropic, kainate 1; assay: Binding inhibition of compound against Ionotropic glutamate receptor ionotropic kainate 1 (GluR5) using [3H]ATPA as radioligand
Summary of the method: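 GluR5-expressing HEK293 cell membranes (washed in 50 mM Tris-HCl pH 7.1, prepared at 0-4 °C) incubated with 3 nM [3H]ATPA, 46-84 µg protein/assay, 60 min at 2 °C; test compounds at 3-30 µM. Nonspecific binding defined with 0.6 mM Glu; rapid filtration, liquid scintillation counting. At least three separate experiments.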

[9] = target: Glutamate receptor 2 (Rattus norvegicus) (UniProt P19491); assay: In vitro inhibitory activity against Ionotropic glutamate receptor AMPA 2 of HEK293 cells in FLIPR assay

T1 sequence (P39086 whole entry): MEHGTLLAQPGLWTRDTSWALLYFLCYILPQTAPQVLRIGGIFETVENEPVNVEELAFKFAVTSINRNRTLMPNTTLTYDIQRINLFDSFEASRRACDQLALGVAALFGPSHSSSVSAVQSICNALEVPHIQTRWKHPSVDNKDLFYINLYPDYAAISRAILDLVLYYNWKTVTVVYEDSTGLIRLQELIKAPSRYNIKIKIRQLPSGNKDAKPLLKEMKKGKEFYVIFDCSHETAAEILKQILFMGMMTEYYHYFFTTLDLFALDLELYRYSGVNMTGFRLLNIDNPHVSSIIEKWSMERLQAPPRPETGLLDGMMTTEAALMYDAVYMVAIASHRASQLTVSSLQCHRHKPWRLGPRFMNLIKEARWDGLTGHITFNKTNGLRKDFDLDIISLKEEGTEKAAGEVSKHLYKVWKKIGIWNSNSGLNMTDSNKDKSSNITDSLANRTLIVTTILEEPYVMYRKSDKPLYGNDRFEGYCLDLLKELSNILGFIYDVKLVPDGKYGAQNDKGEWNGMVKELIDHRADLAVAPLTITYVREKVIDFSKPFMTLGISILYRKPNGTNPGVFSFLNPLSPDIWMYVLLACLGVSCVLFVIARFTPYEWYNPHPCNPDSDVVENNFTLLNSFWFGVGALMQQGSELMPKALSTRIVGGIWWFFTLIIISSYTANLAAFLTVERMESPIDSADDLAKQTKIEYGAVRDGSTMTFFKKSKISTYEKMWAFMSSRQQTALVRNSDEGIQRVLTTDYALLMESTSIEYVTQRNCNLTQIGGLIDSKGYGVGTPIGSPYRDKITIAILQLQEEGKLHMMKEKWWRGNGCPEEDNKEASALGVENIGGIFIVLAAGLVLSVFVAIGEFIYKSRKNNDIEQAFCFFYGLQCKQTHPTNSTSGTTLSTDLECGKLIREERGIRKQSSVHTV
Sequence of Glutamate receptor 4 (Rattus norvegicus) (P19493 whole entry, looked up): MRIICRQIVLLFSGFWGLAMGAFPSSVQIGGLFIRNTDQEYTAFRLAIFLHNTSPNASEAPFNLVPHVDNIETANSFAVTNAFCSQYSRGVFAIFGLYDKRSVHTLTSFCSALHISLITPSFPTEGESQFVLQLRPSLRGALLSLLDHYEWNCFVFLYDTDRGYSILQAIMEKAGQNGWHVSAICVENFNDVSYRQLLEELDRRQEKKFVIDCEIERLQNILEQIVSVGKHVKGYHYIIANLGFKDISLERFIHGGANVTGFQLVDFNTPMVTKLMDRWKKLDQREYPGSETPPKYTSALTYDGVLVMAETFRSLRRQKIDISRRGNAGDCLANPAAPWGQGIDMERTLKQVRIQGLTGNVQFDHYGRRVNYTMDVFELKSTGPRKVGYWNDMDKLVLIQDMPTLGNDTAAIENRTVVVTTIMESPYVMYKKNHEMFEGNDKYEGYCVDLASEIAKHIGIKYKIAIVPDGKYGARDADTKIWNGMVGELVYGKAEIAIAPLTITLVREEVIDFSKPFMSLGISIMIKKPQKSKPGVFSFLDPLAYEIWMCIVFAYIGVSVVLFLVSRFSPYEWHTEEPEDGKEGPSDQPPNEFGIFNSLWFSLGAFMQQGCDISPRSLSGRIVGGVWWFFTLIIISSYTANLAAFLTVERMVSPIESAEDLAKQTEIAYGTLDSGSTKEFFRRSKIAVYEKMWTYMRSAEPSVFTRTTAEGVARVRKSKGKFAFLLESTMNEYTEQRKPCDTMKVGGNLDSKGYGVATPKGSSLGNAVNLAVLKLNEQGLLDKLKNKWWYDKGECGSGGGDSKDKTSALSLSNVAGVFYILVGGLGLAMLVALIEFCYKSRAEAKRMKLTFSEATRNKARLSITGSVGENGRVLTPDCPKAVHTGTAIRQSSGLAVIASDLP
Sequence of Glutamate receptor 1 (Rattus norvegicus) (P19490 whole entry, looked up): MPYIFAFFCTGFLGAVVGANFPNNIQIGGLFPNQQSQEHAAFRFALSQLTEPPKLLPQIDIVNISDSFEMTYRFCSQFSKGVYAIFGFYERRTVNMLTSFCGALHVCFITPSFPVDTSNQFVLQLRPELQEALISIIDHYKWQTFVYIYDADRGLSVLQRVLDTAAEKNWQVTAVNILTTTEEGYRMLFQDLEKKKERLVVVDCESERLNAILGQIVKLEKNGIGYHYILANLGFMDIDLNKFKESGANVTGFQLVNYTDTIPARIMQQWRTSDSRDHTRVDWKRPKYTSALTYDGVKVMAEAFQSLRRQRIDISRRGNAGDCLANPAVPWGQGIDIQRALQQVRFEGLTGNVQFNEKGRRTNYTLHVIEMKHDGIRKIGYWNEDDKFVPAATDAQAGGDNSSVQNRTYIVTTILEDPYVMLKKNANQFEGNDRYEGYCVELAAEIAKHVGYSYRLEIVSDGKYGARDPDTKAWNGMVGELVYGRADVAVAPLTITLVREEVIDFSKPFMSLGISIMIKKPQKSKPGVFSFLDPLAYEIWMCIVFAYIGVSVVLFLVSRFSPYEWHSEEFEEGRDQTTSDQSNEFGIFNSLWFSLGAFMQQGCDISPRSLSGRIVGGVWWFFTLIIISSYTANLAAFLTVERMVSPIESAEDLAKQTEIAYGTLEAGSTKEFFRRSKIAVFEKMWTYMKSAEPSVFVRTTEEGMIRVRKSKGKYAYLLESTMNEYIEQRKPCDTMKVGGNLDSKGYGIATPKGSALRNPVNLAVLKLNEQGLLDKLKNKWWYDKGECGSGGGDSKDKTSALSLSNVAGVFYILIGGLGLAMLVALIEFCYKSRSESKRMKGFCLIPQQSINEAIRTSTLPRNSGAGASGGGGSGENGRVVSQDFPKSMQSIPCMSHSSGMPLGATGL
Sequence of Glutamate receptor ionotropic, kainate 2 (Q13002 whole entry): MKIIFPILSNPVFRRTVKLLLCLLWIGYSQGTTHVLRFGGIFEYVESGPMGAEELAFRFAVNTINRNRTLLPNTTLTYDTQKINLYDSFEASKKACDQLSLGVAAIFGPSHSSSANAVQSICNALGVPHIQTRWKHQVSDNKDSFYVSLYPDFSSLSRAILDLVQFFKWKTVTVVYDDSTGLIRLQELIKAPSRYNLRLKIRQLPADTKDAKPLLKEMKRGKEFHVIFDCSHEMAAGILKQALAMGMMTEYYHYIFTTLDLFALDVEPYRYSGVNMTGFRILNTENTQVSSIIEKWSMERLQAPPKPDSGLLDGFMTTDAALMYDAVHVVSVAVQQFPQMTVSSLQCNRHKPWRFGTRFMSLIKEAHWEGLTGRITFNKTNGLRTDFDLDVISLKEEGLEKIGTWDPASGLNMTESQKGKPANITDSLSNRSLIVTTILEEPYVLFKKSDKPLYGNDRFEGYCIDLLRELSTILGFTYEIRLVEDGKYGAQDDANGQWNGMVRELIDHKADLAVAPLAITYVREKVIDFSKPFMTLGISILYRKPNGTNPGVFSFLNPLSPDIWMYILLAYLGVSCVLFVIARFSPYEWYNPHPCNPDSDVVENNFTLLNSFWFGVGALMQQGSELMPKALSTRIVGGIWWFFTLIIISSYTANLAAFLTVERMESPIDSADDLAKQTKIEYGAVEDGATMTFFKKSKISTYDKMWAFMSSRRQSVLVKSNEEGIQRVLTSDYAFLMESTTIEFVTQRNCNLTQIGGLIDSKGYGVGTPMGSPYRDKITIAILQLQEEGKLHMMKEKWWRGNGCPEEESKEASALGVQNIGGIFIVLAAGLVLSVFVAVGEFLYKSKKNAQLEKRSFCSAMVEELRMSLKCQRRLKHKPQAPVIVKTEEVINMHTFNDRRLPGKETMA
Sequence of Glutamate receptor 3 (Rattus norvegicus) (P19492 whole entry, looked up): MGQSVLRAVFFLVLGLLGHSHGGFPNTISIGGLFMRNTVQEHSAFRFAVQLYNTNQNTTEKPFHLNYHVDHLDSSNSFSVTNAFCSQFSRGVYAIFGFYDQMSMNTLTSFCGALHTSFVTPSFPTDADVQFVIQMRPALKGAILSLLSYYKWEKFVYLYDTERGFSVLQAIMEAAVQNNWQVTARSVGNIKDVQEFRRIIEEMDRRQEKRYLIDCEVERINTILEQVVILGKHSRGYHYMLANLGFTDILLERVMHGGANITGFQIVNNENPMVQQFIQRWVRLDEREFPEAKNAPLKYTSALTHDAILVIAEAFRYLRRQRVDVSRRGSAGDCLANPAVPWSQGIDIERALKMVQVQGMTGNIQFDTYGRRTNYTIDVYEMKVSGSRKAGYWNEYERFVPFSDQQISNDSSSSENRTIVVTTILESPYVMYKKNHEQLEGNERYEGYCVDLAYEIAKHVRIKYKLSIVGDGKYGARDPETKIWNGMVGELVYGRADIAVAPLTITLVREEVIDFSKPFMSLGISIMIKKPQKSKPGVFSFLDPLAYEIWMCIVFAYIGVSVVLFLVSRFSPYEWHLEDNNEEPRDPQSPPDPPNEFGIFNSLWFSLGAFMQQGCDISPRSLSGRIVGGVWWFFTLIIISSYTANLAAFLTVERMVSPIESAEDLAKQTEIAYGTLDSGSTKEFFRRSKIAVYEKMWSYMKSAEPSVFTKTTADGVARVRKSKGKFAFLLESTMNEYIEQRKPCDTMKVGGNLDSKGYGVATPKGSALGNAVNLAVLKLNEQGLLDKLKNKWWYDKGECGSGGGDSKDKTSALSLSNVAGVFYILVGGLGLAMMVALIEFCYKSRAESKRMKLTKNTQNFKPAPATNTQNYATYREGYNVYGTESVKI

| Compound | IC50 [1] [µM] | further results |
| --- | --- | --- |
| COc1cccc(NC(=O)Nc2cc(Cl)ccc2C(=O)O)c1 | 3.7 | – |
| COc1ccc(NC(=O)Nc2cc(Cl)ccc2C(=O)O)cc1 | 10 | – |
| O=C(Nc1cc(Cl)ccc1C(=O)O)NC1CCCCC1 | > 100 | – |
| Cc1cccc(NC(=O)Nc2cccc(C(F)(F)F)c2)c1C(=O)O | > 100 | – |
| O=C(Nc1ccc(Cl)cc1)Nc1cc(Cl)ccc1C(=O)O | 3.1 | – |
| O=C(Nc1ccccc1Cl)Nc1cc(Cl)ccc1C(=O)O | 4.7 | – |
| O=C(Nc1ccncc1)Nc1cc(Cl)ccc1C(=O)O | 88 | – |
| O=C(Nc1cccc(I)c1)Nc1cc(Cl)ccc1C(=O)O | 2.2 | – |
| O=C(Nc1cccc(C(F)(F)F)c1)Nc1cc(Cl)ccc1C(=O)O | 5 | – |
| O=C(Nc1cccc(Br)c1)Nc1cc(Cl)ccc1C(=O)O | 4.8 | IC50 [2]: > 100 µM; IC50 [3]: > 100 µM; ED50 (Mus musculus [4]; Mus musculus, 5 min): 4 mg/kg; ED50 (Mus musculus [5]; Mus musculus, 0.5 h): 24 mg/kg; IC50 [6]: 28 µM; IC50 [7]: > 100 µM; IC50 [8]: > 30 µM; IC50 [9]: > 100 µM |
| O=C(Nc1cc(Cl)ccc1C(=O)O)Nc1ccccc1-c1ccccc1 | > 10 | – |
| Cc1ccc(NC(=O)Nc2cccc(C(F)(F)F)c2)c(C(=O)O)c1 | > 100 | – |
| O=C(Nc1ccc(Br)cc1)Nc1cc(Cl)ccc1C(=O)O | 2.2 | – |
| O=C(Nc1ccc2cc3ccccc3cc2c1)Nc1cc(Cl)ccc1C(=O)O | > 30 | – |
| O=C(Nc1ccccc1I)Nc1cc(Cl)ccc1C(=O)O | 5 | – |
| O=C(Nc1ccc(I)cc1)Nc1cc(Cl)ccc1C(=O)O | 4.7 | – |
| O=C(Nc1ccccc1Br)Nc1cc(Cl)ccc1C(=O)O | 4.5 | – |
| O=C(Nc1ccccc1)Nc1cc(Cl)ccc1C(=O)O | 10 | – |
| O=C(Nc1cc(Cl)ccc1C(=O)O)Nc1ccccc1C(F)(F)F | 4.5 | – |
| O=C(Nc1cc(Cl)ccc1C(=O)O)Nc1cccc2ccccc12 | 9.4 | – |
| Cc1cccc(C(=O)O)c1NC(=O)Nc1cccc(C(F)(F)F)c1 | > 100 | – |
| O=C(Nc1cc(NC(=O)c2ccccc2)c(C(=O)O)cc1C(=O)O)c1ccccc1 | 1.6 | – |
| O=C(Nc1cccc(F)c1)Nc1cc(Cl)ccc1C(=O)O | 7.6 | – |
| O=C(Nc1ccccc1)Nc1ccccc1C(=O)O | > 100 | – |
| O=C(Nc1cccc(C(F)(F)F)c1)Nc1cc(F)ccc1C(=O)O | 10 | – |
| O=C(Nc1ccc2ccccc2c1)Nc1cc(Cl)ccc1C(=O)O | 1.2 | IC50 [2]: > 100 µM; IC50 [3]: > 100 µM; ED50 (Mus musculus [4]): > 30 mg/kg; ED50 (Mus musculus [5]): > 30 mg/kg; IC50 [6]: 62 µM; IC50 [7]: > 100 µM; IC50 [8]: > 30 µM |
| O=C(Nc1cccc(C(F)(F)F)c1)Nc1cc(Br)ccc1C(=O)O | 6.1 | – |
| O=C(Nc1cc2ccccc2[nH]1)Nc1cc(Cl)ccc1C(=O)O | 1.2 | – |
| O=C(Nc1ccc2c(c1)OCO2)Nc1cc(Cl)ccc1C(=O)O | 3.6 | – |
| O=C(Nc1ccc(C(F)(F)F)cc1)Nc1cc(Cl)ccc1C(=O)O | 4.8 | – |
